ChEMBL document CHEMBL1143412, “RSV604, a novel inhibitor of respiratory syncytial virus replication” (Antimicrob Agents Chemother, 2007)
Activity calls are given as the source filed them. The rule behind the calls is not given here.

Columns and labels:
[1] = system: Respiratory syncytial virus; experiment: Antiviral activity against RSV infected human Hep2 cells assessed as reduction of plaque formation pretreated 2 hrs before viral infection; format: functional, organism-based; details: HEp-2
Method in brief: (§1)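 Plaque reduction in HEp-2 cells with compound added either 2 h before infection or 6 h after. Duplicate wells per dilution. Percent plaque reduction calculated against compound-free infected wells. Four independent experiments.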

[2] = system: Respiratory syncytial virus; experiment: Antiviral activity against RSV infected human Hep2 cells assessed as reduction of plaque formation treated 6 hrs after viral infection; format: functional, organism-based; details: HEp-2; method in brief: as §1
[3] = system: Respiratory syncytial virus; experiment: Antiviral activity against RSV infected human Hep2 cells assessed as plaque reduction […] by plaque reduction assay; format: functional, HEp-2; set-up: scale not given: the % may be the effect or the level left
[4] = Cytotoxicity against RSV RSS infected human Hep2 cells after 6 days by XTT assay; format: cell-based, HEp-2
[5] = system: Respiratory syncytial virus; experiment: Antiviral activity against RSV RSS infected human Hep2 cells after 5 days by plaque reduction assay; format: functional, organism-based; details: HEp-2, 120 h
Method in brief: (§2)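 HEp-2 monolayers in six-well plates infected with 0.2 ml of 500 PFU/ml virus. After 2 h, overlaid with DMEM, 2% FBS, 0.6% agarose plus compound dilution series. Incubated 5 days, formaldehyde-fixed, plaques stained with methylene blue or immunostained and counted. Activity expressed as percent of plaques in untreated infected wells.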

[6] = system: Respiratory syncytial virus; experiment: Antiviral activity against DMSO-passaged wild type RSV RSS infected human Hep2 cells by plaque reduction assay; format: functional, organism-based; details: HEp-2; method in brief: as §2
[7] = system: Respiratory syncytial virus; experiment: Drug resistance, ratio of EC50 for plaque picked RSV604-resistant RSV RSS from passage 2 to EC50 for DMSO-passaged wild type RSV RSS; format: functional
[8] = system: Respiratory syncytial virus; experiment: Antiviral activity against RSV RSS infected human Hep2 cells assessed as reduction of viral antigen synthesis after 3 days by ELISA; format: functional, organism-based; details: HEp-2, 72 h
Method in brief: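 HEp-2 cells seeded at 5 × 10³ per well in DMEM/10% FBS for 24 h, infected with RSV RSS at MOI about 0.02, serial compound dilutions for 3 days. Cells fixed and permeabilised in methanol-acetone, blocked in milk-Tween. Probed with mouse anti-RSV monoclonal then HRP anti-mouse. Developed with o-phenylenediamine/H2O2, absorbance […].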

[9] = system: Respiratory syncytial virus; experiment: Antiviral activity against RSV RSS infected human Hep2 cells assessed as inhibition of virus-induced cell death after 6 days by XTT assay; format: functional, organism-based; details: HEp-2, 144 h
Method in brief: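 HEp-2 cells seeded at 4 × 10³ per well in DMEM with 10% FBS, infected next day with RSV RSS dosed to give about 80% cytopathic effect by day 6. Serial compound dilutions (top 10 μM, 0.5% DMSO) present throughout. Viability read by XTT reduction after 6 days. EC50 taken as 50% reduction in virus-induced cell death.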

[10] = Therapeutic index, CC50 for human Hep2 cells to EC50 for RSV RSS; format: cell-based, HEp-2; details: read-out: Ratio CC50/EC50
Method in brief: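 Ratio of CC50 from uninfected HEp-2 XTT control plates to EC50 from RSV RSS-infected XTT plates, both read after 6 days.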

[11] = system: Respiratory syncytial virus; experiment: Antiviral activity against plaque picked RSV604-resistant RSV RSS from passage 2 in human Hep2 cells by plaque reduction assay; format: functional, organism-based; details: HEp-2; method in brief: as §2
[12] = system: Respiratory syncytial virus; experiment: Antiviral activity against RSV B infected human Hep2 cells after 5 days by plaque reduction assay; format: functional, organism-based; details: HEp-2, 120 h; method in brief: as §2
[13] = system: Respiratory syncytial virus; experiment: Antiviral activity against RSV Long infected human Hep2 cells after 5 days by plaque reduction assay; format: functional, organism-based; details: HEp-2, 120 h; method in brief: as §2
[14] = system: Respiratory syncytial virus; experiment: Antiviral activity against RSV A2 infected human Hep2 cells after 5 days by plaque reduction assay; format: functional, organism-based; details: A2, HEp-2, 120 h; method in brief: as §2
[15] = system: Respiratory syncytial virus; experiment: Antiviral activity against RSV RSS M2 mutant infected human Hep2 cells after 5 days by plaque reduction assay; format: functional, organism-based; details: HEp-2, 120 h; method in brief: as §2
[16] = system: Respiratory syncytial virus; experiment: Antiviral activity against plaque picked A-33903-resistant RSV RSS from passage 2 in human Hep2 cells by plaque reduction assay; format: functional, organism-based; details: HEp-2; method in brief: as §2
[17] = system: Respiratory syncytial virus; experiment: Antiviral activity against recombinant RSV expressing GFP infected HAE cells assessed as inhibition of viral replication at 10 uM by fluorescence microscopy; format: functional, organism-based
[18] = system: Bovine orthopneumovirus; experiment: Antiviral activity against bovine RSV snook infected human Hep2 cells after 5 days by plaque reduction assay; format: functional, organism-based, Bovine respiratory syncytial virus; details: HEp-2, 120 h; method in brief: as §2
[19] = system: Respiratory syncytial virus; experiment: Antiviral activity against recombinant RSV expressing GFP infected HAE cells assessed as inhibition of viral replication at 1 uM by fluorescence microscopy; format: functional, organism-based
[20] = system: Respiratory syncytial virus; experiment: Antiviral activity against recombinant RSV expressing GFP infected HAE cells assessed as lack of viral replication-dependent green fluorescence level at 2 uM by fluorescence microscopy; format: functional, organism-based
[21] = system: Respiratory syncytial virus; experiment: Antiviral activity against RSV B isolates infected human Hep2 cells after 5 days by plaque reduction assay; format: functional, organism-based; details: HEp-2, 120 h; method in brief: as §2
[22] = system: Respiratory syncytial virus; experiment: Drug resistance, ratio of EC50 for RSV RSS with N protein N105D mutation to EC50 for wild type RSV RSS; format: functional
[23] = system: Human respirovirus 1; experiment: Antiviral activity against Parainfluenza virus type 1 infected human Hep2 cells after 5 days by plaque reduction assay; format: functional, organism-based; details: Human respirovirus 1, HEp-2, 120 h; method in brief: as §2
[24] = system: Respiratory syncytial virus; experiment: Antiviral activity against RSV A isolates infected human Hep2 cells after 5 days by plaque reduction assay; format: functional, organism-based; details: HEp-2, 120 h; method in brief: as §2
[25] = system: Respiratory syncytial virus; experiment: Antiviral activity against recombinant RSV expressing GFP infected HAE cells assessed as lack of viral replication-dependent green fluorescence level at 20 uM by fluorescence microscopy; format: functional, organism-based
[26] = system: Respiratory syncytial virus; experiment: Drug resistance, ratio of EC50 for RSV RSS with N protein I129L plus L139I mutant mutation to EC50 for wild type RSV RSS; format: functional
[27] = Toxicity in recombinant RSV expressing GFP infected HAE cells assessed as leakage of basolateral fluid to apical surface at 20 uM for 7 days; details: human, 168 h
Method in brief: (§3)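 Differentiated human airway epithelial cultures exposed to 20 μM compound for 7 days. Scored for gross cytotoxicity, leakage of basolateral fluid to the apical surface, and cilium beat frequency.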

[28] = system: Metapneumovirus; experiment: Antiviral activity against human Metapneumovirus infected human Hep2 cells after 5 days by plaque reduction assay; format: functional, organism-based; details: HEp-2, 120 h; method in brief: as §2
[29] = system: Respiratory syncytial virus; experiment: Antiviral activity against recombinant RSV expressing GFP infected HAE cells assessed as inhibition of viral replication at 20 uM by fluorescence microscopy; format: functional, organism-based
[30] = system: Respiratory syncytial virus; experiment: Drug resistance, ratio of EC50 for RSV RSS with N protein L139I mutation to EC50 for wild type RSV RSS; format: functional
[31] = Toxicity in recombinant RSV expressing GFP infected HAE cells assessed as alteration of cilium beat frequency at 20 uM for 7 days; details: human, 168 h; method in brief: as §3
[32] = system: Human respirovirus 3; experiment: Antiviral activity against Parainfluenza virus type 3 infected human Hep2 cells after 5 days by plaque reduction assay; format: functional, organism-based; details: Human respirovirus 3, HEp-2, 120 h; method in brief: as §2
[33] = system: Respiratory syncytial virus; experiment: Antiviral activity against RSV RSS with N protein I129L plus L139I mutant mutation in human Hep2 cells after 5 days by plaque reduction assay; format: functional, organism-based; details: HEp-2, 120 h; method in brief: as §2
[34] = system: Respiratory syncytial virus; experiment: Antiviral activity against RSV RSS with N protein […] mutation in human Hep2 cells after 5 days by plaque reduction assay; format: functional, organism-based; details: HEp-2, 120 h; method in brief: as §2
[35] = system: Pneumonia virus of mice 15; experiment: Antiviral activity against Pneumonia virus of mice 15 infected human Hep2 cells after 5 days by plaque reduction assay; format: functional, organism-based; details: murine pneumonia virus, HEp-2, 120 h; method in brief: as §2
[36] = system: Respiratory syncytial virus; experiment: Antiviral activity against recombinant RSV expressing GFP infected HAE cells assessed as lack of viral replication-dependent green fluorescence level at 10 uM by fluorescence microscopy; format: functional, organism-based
[37] = system: Respiratory syncytial virus; experiment: Antiviral activity against 1.5 MOI RSV RSS infected human Hep2 cells assessed as inhibition of virus-induced cell death after 6 days by XTT assay; format: functional, organism-based; details: HEp-2, 144 h
[38] = system: Respiratory syncytial virus; experiment: Antiviral activity against RSV RSS with N protein L139I mutation in human Hep2 cells after 5 days by plaque reduction assay; format: functional, organism-based; details: HEp-2, 120 h; method in brief: as §2
[39] = system: Respiratory syncytial virus; experiment: Antiviral activity against RSV RSS with N protein N105D mutation in human Hep2 cells after 5 days by plaque reduction assay; format: functional, organism-based; details: HEp-2, 120 h; method in brief: as §2
[40] = system: Respiratory syncytial virus; experiment: Drug resistance, ratio of EC50 for plaque picked A-33903-resistant RSV RSS from passage 2 to EC50 for DMSO-passaged wild type RSV RSS; format: functional
[41] = system: Respiratory syncytial virus; experiment: Antiviral activity against 0.02 MOI RSV RSS infected human Hep2 cells assessed as inhibition of virus-induced cell death after 6 days by XTT assay; format: functional, organism-based; details: HEp-2, 144 h
[42] = system: Respiratory syncytial virus; experiment: Drug resistance, ratio of EC50 for RSV RSS M2 mutant to EC50 for wild type RSV RSS; format: functional
[43] = system: Respiratory syncytial virus; experiment: Antiviral activity against recombinant RSV expressing GFP infected HAE cells assessed as inhibition of viral replication at 2 uM by fluorescence microscopy; format: functional, organism-based
[44] = Cytotoxicity against recombinant RSV expressing GFP infected HAE cells at 20 uM for 7 days; format: cell-based; details: human, 168 h; method in brief: as §3

O=c1n(Cc2nc3ccccc3n2CCCCO)c2cnccc2n1C1CC1
Activity [1]: Active | Activity [2]: inactive | Activity [3]: 50%

COc1cc(S(C)(=O)=O)ccc1C(=O)N[C@H]1N=C(c2ccccc2)c2ccccc2NC1=O
CC50 at 144 h [4]: > 50 µM | EC50 [5]: 0.5 µM | EC50 [6]: 0.4 µM | fold change (FC) [7]: 42.3 | EC50 [8]: 1.3 µM | EC50 [9]: 0.5 µM | selectivity ratio [10]: > 100 | EC50 [11]: 16.9 µM | EC50 [12]: 0.43 µM | EC50 [13]: 0.39 µM

NC(=O)c1ncn([C@@H]2O[C@H](CO)[C@@H](O)[C@H]2O)n1 [RIBAVIRIN]
EC50 [5]: 13.3 µM | EC50 [6]: 20.7 µM | fold change (FC) [7]: 0.85 | EC50 [8]: 25.3 µM | EC50 [9]: 11.5 µM | EC50 [11]: 17.6 µM | EC50 [14]: 19 µM | EC50 [12]: 29 µM | EC50 [13]: 16.8 µM

O=C(Nc1ccccc1F)N[C@H]1N=C(c2ccccc2)c2ccccc2NC1=O [RSV-604]
Activity [1]: Active | EC50 [15]: 1.14 µM | EC50 [16]: 2.7 µM | Activity [17]: Active | EC50 [18]: 0.3 µM | CC50 at 144 h [4]: > 50 µM | Activity [19]: Active | EC50 [5]: 0.9 µM | Activity [20]: Active | EC50 [6]: 0.6 µM | Activity [2]: Active | EC50 [21]: 0.8 µM | fold change (FC) [7]: 50.7 | fold change (FC) [22]: 5 | EC50 [23]: > 50 µM | EC50 [24]: 0.8 µM | Activity [25]: Active | EC50 [8]: 1.7 µM | fold change (FC) [26]: >20 | Activity [27]: Not Active | EC50 [28]: > 50 µM | Activity [29]: Active | EC50 [9]: 0.86 µM | fold change (FC) [30]: 7 | selectivity ratio [10]: > 58 | Activity [31]: Not Active | EC50 [32]: > 50 µM | EC50 [33]: > 20 µM | EC50 [34]: 6.03 µM | EC50 [35]: > 50 µM | EC50 [11]: 30.4 µM | Activity [36]: Active | EC50 [37]: 2.55 µM | EC50 [38]: 6.7 µM | EC50 [39]: 4.78 µM | EC50 [14]: 0.5 µM | EC50 [12]: 0.6 µM | fold change (FC) [40]: 3.9 | EC50 [41]: 1.4 µM | fold change (FC) [42]: 1.2 | Activity [43]: Active | EC50 [13]: 0.8 µM | Activity [44]: Not Active
